We go through ten compounds from ChEMBL document CHEMBL3603742, “Design, synthesis and cytotoxicity studies of dithiocarbamate ester derivatives of emetine in prostate cancer cell lines” (Bioorg Med Chem, 2015).

Structures are written as SMILES.

What all share (type): functional, cell-based
Assay [1] deals with LNCaP. The experiment in a line: Cytotoxicity against human LNCAP cells after 5 days by MTT assay. To be noted: 120 h. An outline of the steps: (§1)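 Human prostate lines from ATCC were kept in log phase in RPMI with 10% FBS, 1% L-glutamine and 1% penicillin-streptomycin at 37 °C, 5% CO2. PC3 and DU145 were seeded at 2.5 X 10^3 cells/well and LNCaP at 6 X 10^3 cells/well, then left 24 h. Cells were exposed continuously to 0.01–10 μM (0.1% DMSO final; DMSO controls), with MTT viability read on days 3, 5 and 7.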
A general note: Tetrazolium dyes change colour on reduction, which living cells bring about.

The test system of assay [2] is DU-145. The experiment in a line: Cytotoxicity against human DU145 cells after 3 days by MTT assay. To be noted: DU-145, 72 h. An outline of the steps: as §1
In assay [3] the test system is PC-3. The experiment in a line: Cytotoxicity against human PC3 cells after 3 days by MTT assay. To be noted: PC-3, 72 h. An outline of the steps: as §1
Assay [4] concerns DU-145. The experiment in a line: Cytotoxicity against human DU145 cells after 5 days by MTT assay. To be noted: DU-145, 120 h. An outline of the steps:
as §1

Assay [5] relates to LNCaP. The experiment in a line: Cytotoxicity against human LNCAP cells after 3 days by MTT assay. To be noted: 72 h. An outline of the steps: as §1
Assay [6] relates to DU-145. The experiment in a line: Cytotoxicity against human DU145 cells after 7 days by MTT assay. To be noted: DU-145, 168 h. Put shortly:
as §1

The test system of assay [7] is PC-3. The experiment in a line: Cytotoxicity against human PC3 cells after 5 days by MTT assay. To be noted: PC-3, 120 h. Put shortly: as §1
Assay [8] deals with LNCaP. As to the kind of experiment: Cytotoxicity against human LNCAP cells after 7 days by MTT assay. To be noted: 168 h. An outline of the steps: as §1
For assay [9], the system named is PC-3. The experiment in a line: Cytotoxicity against human PC3 cells after 7 days by MTT assay. Conditions: PC-3, 168 h. Put shortly: as §1

Consider `CC[C@H]1CN2CCc3cc(OC)c(OC)cc3[C@@H]2C[C@@H]1C[C@@H]1c2cc(OC)c(OC)cc2CCN1C(=S)S`, for which the 50% inhibitory concentration (IC50) was 88 nM in the assay on LNCaP [1]; 377 nM in the assay with DU-145 [2]; 442 nM in the assay on PC-3 [3]; 80 nM in the assay on DU-145 [4]; 565 nM in the assay with LNCaP [5]; 79 nM in the assay with DU-145 [6]. Besides, in the assay with PC-3 [7], the IC50 was found to be 91 nM.
Consider `CC[C@H]1CN2CCc3cc(OC)c(OC)cc3[C@@H]2C[C@@H]1C[C@@H]1c2cc(OC)c(OC)cc2CCN1C(=S)SCc1ccccc1`, for which the IC50 in the assay with LNCaP [1] is 1890 nM; in the assay with DU-145 [2] it was 2740 nM; in the assay with PC-3 [3] it was 2540 nM; in the assay on DU-145 [4] it was 2070 nM; in the assay on DU-145 [6] it was 1980 nM; in the assay on LNCaP [8] it was 1310 nM. Inhibition in the assay on PC-3 [7] was half-maximal at 2020 nM (IC50).
On to `CCCCCCSC(=S)N1CCc2cc(OC)c(OC)cc2[C@H]1C[C@H]1C[C@H]2c3cc(OC)c(OC)cc3CCN2C[C@@H]1CC`, for which the IC50 was 1610 nM with LNCaP [1]; 3660 nM in the assay with DU-145 [2]; 5980 nM in the assay on PC-3 [3]; 3190 nM in the assay on DU-145 [4]; 3030 nM in the assay on PC-3 [9]; 3660 nM in the assay on LNCaP [5]. For the same compound, the results for the IC50 in the assay on DU-145 [6], in the assay with LNCaP [8] and in the assay with PC-3 [7] were 2300 nM, 1590 nM and 3210 nM, respectively.
Regarding `CC[C@H]1CN2CCc3cc(OC)c(OC)cc3[C@@H]2C[C@@H]1C[C@@H]1c2cc(OC)c(OC)cc2CCN1C(=S)SCCCCC(=O)OC`, the IC50 with LNCaP [1] stood at 2310 nM; with DU-145 [2], 3220 nM; with PC-3 [3] it was 8260 nM; in the assay with DU-145 [4], 3150 nM; in the assay with PC-3 [9], 4360 nM; with LNCaP [5] it was 4780 nM. Moreover, the IC50 in the assay with DU-145 [6] was found to be 2250 nM; in the assay with LNCaP [8], 1760 nM; in the assay with PC-3 [7], 4860 nM.
Take `CC[C@H]1CN2CCc3cc(OC)c(OC)cc3[C@@H]2C[C@@H]1C[C@@H]1c2cc(OC)c(OC)cc2CCN1C(=S)SCCC(N)=O`: the IC50 is 4730 nM in the assay on LNCaP [1]; above 10000 nM in the assay on DU-145 [2]; above 10000 nM in the assay on PC-3 [3]; above 10000 nM in the assay with DU-145 [4]; 5200 nM in the assay on PC-3 [9]; 9220 nM in the assay on LNCaP [5]. The figures for the IC50 in the assay with DU-145 [6], in the assay with LNCaP [8] and in the assay with PC-3 [7] were above 10000 nM, 3390 nM and 6560 nM, respectively.
With `CC[C@H]1CN2CCc3cc(OC)c(OC)cc3[C@@H]2C[C@@H]1C[C@@H]1c2cc(OC)c(OC)cc2CCN1C(=S)SCC(=O)Nc1ccc(Br)cc1`, the IC50 in the assay on LNCaP [1] was 2190 nM; with DU-145 [2], 5650 nM; with PC-3 [3] it was 3870 nM; in the assay on DU-145 [4], 2800 nM; in the assay with PC-3 [9] it was 1510 nM; in the assay with LNCaP [5], 5280 nM. The figures for the IC50 in the assay on DU-145 [6], in the assay on LNCaP [8] and with PC-3 [7] were 1600 nM, 1700 nM and 2770 nM, respectively.
With `CC[C@H]1CN2CCc3cc(OC)c(OC)cc3[C@@H]2C[C@@H]1C[C@@H]1c2cc(OC)c(OC)cc2CCN1C(=S)SCC(=O)c1ccc(Cl)cc1`, the IC50 with LNCaP [1] came to 2310 nM; in the assay with DU-145 [2], 3170 nM; with PC-3 [3], 3590 nM; in the assay on DU-145 [4], 3200 nM; in the assay with PC-3 [9], 2690 nM; with LNCaP [5], 5720 nM. For the same compound, the concentration for half-maximal inhibition (IC50) with DU-145 [6] stood at 2450 nM; in the assay with LNCaP [8] it was 1950 nM; in the assay on PC-3 [7], 2700 nM.
As to `CCOC(=O)c1ccc(NC(=O)CSC(=S)N2CCc3cc(OC)c(OC)cc3[C@H]2C[C@H]2C[C@H]3c4cc(OC)c(OC)cc4CCN3C[C@@H]2CC)cc1`, the IC50 is 2720 nM in the assay with LNCaP [1]; 5160 nM in the assay with DU-145 [2]; 4360 nM with PC-3 [3]; 2900 nM in the assay with DU-145 [4]; 1900 nM with PC-3 [9]; 4670 nM in the assay on LNCaP [5]. The half-inhibitory concentration (IC50) in the assay on DU-145 [6] stood at 2470 nM; in the assay with LNCaP [8], 1660 nM; in the assay on PC-3 [7] it was 2710 nM.
For the compound `CC[C@H]1CN2CCc3cc(OC)c(OC)cc3[C@@H]2C[C@@H]1C[C@@H]1c2cc(OC)c(OC)cc2CCN1C(=S)SCCN1C(=O)c2ccccc2C1=O`, the half-maximal inhibitory concentration (IC50) was 2800 nM in the assay on LNCaP [1]; 3810 nM in the assay with DU-145 [2]; 3210 nM in the assay on PC-3 [3]; 3580 nM with DU-145 [4]; 2380 nM with PC-3 [9]; 3220 nM with LNCaP [5]. The IC50 in the assay on DU-145 [6] turned out to be 3050 nM; with LNCaP [8], 2300 nM; with PC-3 [7] it was 2770 nM.
As for `CC[C@H]1CN2CCc3cc(OC)c(OC)cc3[C@@H]2C[C@@H]1C[C@H]1NCCc2cc(OC)c(OC)cc21` [EMETINE], the values for the half-maximal inhibitory concentration (IC50) with LNCaP [1], with LNCaP [5] and with LNCaP [8] were 27 nM, 37 nM and 37 nM, respectively.

The term IC50 denotes the midpoint of a concentration-inhibition curve. A lower IC50 goes with higher potency.
